# MEKK2 mut-MEK5 = signal of MEK5 binding to mutant human MEKK2 PB1 domain | bead flow cytometry, Alexa488-MEK5 binding to MEKK2 mutant | percent response, % at 10 µM | 0.35% of 290,000 active | AID 1530; in the data active = percent response above about 24%, passing the limit was not always enough
# MEKK3 PB1 HTS = raises or lowers MEK5 binding to the human MEKK3 PB1 domain; Q99759; bead-based flow cytometry, Alexa488-MEK5 binding to MEKK3; actives lie on both sides; 0 = blocked by unlabeled MEK5, 100 = vehicle; binding response (% of control), % at 10 µM; 1.4% of 290,000 active; AID 1529;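 active = binding response more than 3 SD above or below the average of its plate-row segment, actives on both sides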;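 also: Alexa488 bead fluorescence after subtracting the streptavidin-only scavenger bead signal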
# B2AR ag = human beta-2 adrenergic receptor agonism by FAP | 0.43% of 340,000 active | Am2.2-beta2AR cells, FAP receptor internalization, flow cytometry | response, % (concentration not given with the values) | AID 504454;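 active = response above a set limit, near 3 SD of response in nonfluorescent compounds, cut at about 42% in these data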
# Target sequence (P07550 whole entry, looked up): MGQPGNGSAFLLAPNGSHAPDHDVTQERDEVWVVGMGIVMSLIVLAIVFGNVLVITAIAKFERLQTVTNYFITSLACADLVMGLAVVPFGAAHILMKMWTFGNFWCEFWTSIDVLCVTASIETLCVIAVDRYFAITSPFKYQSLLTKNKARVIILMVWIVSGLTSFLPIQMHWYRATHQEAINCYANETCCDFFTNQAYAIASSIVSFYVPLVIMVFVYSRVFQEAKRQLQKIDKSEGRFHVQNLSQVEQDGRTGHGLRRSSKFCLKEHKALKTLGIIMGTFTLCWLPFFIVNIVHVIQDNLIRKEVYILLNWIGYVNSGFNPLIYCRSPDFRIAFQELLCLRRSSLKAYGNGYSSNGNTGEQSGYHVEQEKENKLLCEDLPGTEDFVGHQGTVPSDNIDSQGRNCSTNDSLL
# MEKK2wt PB1 HTS = raises or lowers MEK5 binding to wildtype human MEKK2 PB1 domain | Q9Y2U5 | bead flow cytometry, Alexa488-MEK5 binding to MEKK2 WT; actives lie on both sides | binding response (% of control), % at 10 µM | 1.1% of 290,000 active; in the data active = binding response below about 67% or above about 130%
# ATG4B inhibitor = blocks human ATG4B protease cleavage of LC3 substrate; ATG4B cleavage of LC3-PLA2, NBD-HPC fluorescence, 1 h; inhibition, % at 8.33 µM; 0.51% of 340,000 active; AID 504462; in the data active = inhibition above about 40%
# Dynein cargo inh = blocks dynein driven cargo transport along microtubules; 3617.4 mouse cells, GR-EGFP nuclear translocation imaging; test concentration mostly 20 µM; stimulated with dexamethasone, 1 µM; stronger effect = lower value; z-score, hits read low; 0.47% of 220,000 active; AID 1381;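 active = plate z-score of nuclear minus cytoplasmic receptor signal below a set negative limit, without overly bright fluorescence or cell loss, cut at about -3.5 in these data, passing the limit was not always enough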;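 also: z-score of nuclear minus cytoplasmic ring GR-EGFP intensity difference per well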
#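 medium = tetracycline-free induction medium containing charcoal-stripped FBS | probe or stimulus = dexamethasone, 1.0 µM final | timing = 48 h induction, then 1 h compound, then 30 min agonist, 37 °C | detection = automated 10x imaging of fixed Hoechst-stained cells | read-out basis = nuclear versus cytoplasmic GR-EGFP signal, averaged per well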
# MEKK2wt confirm = raises or lowers MEK5 binding to wildtype human MEKK2, retest | binding response (% of control), % at 10 µM | 2.4% of 5,900 active | bead flow cytometry, Alexa488-MEK5 binding to MEKK2 WT; actives lie on both sides | shares compounds with MEKK3 PB1 HTS; in the data active = binding response below about 16% or above about 210%; inactive = in between
# MEKK2mut confirm = signal of MEK5 binding to mutant human MEKK2, retest; AID 1893; bead flow cytometry, Alexa488-MEK5 binding to MEKK2 mutant; shares compounds with MEKK3 PB1 HTS; 2% of 5,900 active; percent response, % at 10 µM; in the data active = percent response mostly above about 71%, no sharp cut-off; inactive = mostly below about 38%;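 also: higher means compound restores mutant binding toward wildtype level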
# MEKK3 confirm = confirmation of inhibitors of MEK5 binding to human MEKK3. shares compounds with MEKK3 PB1 HTS. bead flow cytometry, Alexa488-MEK5 binding to MEKK3; stronger effect = lower value. binding response (% of control), % at 10 µM. 1.8% of 5,900 active. AID 1894;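 active = binding response below 72% of control, or above a set upper limit, though filed actives all read lower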;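 also: 100% = DMSO only wells and 0% = binding blocked by excess unlabeled MEK5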
# * = called active by the depositor; x = no result shown; + = active, no number; [ ] = another dose, or the depositor's remark. Most compounds without a hit are left out; they make up all but 2.9% or so of the library.
SMILES,MEKK2 mut-MEK5,MEKK3 PB1 HTS,B2AR ag,MEKK2wt PB1 HTS,ATG4B inhibitor,Dynein cargo inh,MEKK2wt confirm,MEKK2mut confirm,MEKK3 confirm
CCN1c2ccccc2NC2C1C(C(C)=O)C(=O)N2c1ccc(Cl)cc1 (stereo not drawn),73*,93,-64,59*,-17,-1.1,101,-2,102
CCOC(=O)C(C(=O)Nc1cccc(C)c1)C1CCCCC1 (stereo not drawn),-34,99,-1,-4.0*[inhibitor],-11,-0.0096,103,2,109
CCOC(=O)CC(NC(=O)c1cc2cc(Cl)cc(Cl)c2oc1=O)c1cccc([N+](=O)[O-])c1 (stereo not drawn),1,53*[inhibitor],-3,79,-4,-0.33,99,-5,101
COc1cc(NC(=O)c2cc(C)nc3ccccc23)cc(OC)c1OC,10,142*,-3,122,2,0.012,110,6,105
COc1ccc(/C=C/C(=O)NCc2cccnc2)cc1,-1,99,-7,101,5,-0.23,x,x,x
Cc1ccc(-c2nc3sc4c(c3c(=O)n2N)CCCC4)cc1,-28,56*[inhibitor],-1,66,12,-0.26,106,-2,99
CCOC(=O)C(NCc1ccco1)(NC(=O)c1ccccc1)C(F)(F)F (stereo not drawn),5,133*,4,130,-9,-1.2,108,4,106
Cn1cnnc1-c1cccc(NC(=O)c2cc(F)c(F)cc2Cl)c1,1,135*,0,123,-36,-1.5,97,-7,103
O=C(CCl)NC1CCCc2ccccc21 (stereo not drawn),1,98,0,98,2,-0.18,x,x,x
CCOC(=O)CN1C(=O)S/C(=C\c2ccc(-c3ccc(C(=O)O)c(Cl)c3)o2)C1=O,7,96,11,100,9,x,x,x,x
COc1cccc(CN(C)C(=O)CN2C(=O)NC(c3ccccc3)(c3ccccc3)C2=O)c1,x,x,1,x,-4,x,x,x,x
CCCCCCCCCCn1c2c(c(=N)c3c1CCC3)CCC2,10,108,13,140*,19,9,110,6,96
CC(C)N(Cc1nccn1C)C(=O)c1cc(COc2ccc(F)cc2Cl)on1,8,105,4,105,9,x,x,x,x
COC(=O)c1c(NC(=O)c2cccnc2)sc(C(=O)N(C)C)c1C,1,162*,-21,109,-4,-0.15,107,3,106
CC1CC2(CCCC2)N(C(=O)c2ccccc2)Cc2ccccc21 (stereo not drawn),1,103,1,97,13,-0.61,x,x,x
Cc1ccc(-c2cccc(C3CC=CC4C3C(=O)N(Cc3ccccc3)C4c3ccc(C(F)(F)F)cc3)c2)cc1 (stereo not drawn),-2,97,2,98,-2,-1,x,x,x
S=C(Nc1ccc(Cl)cc1)NC1CC2CCC(C1)N2Cc1ccccc1 (stereo not drawn),41,110,-7,156*,-6,2.1,142,28,110
O=C(/C=C/c1ccc(OC(F)F)cc1)OCC(=O)N1CCC(c2ccccc2)=N1,x,x,-5,x,0,x,x,x,x
O=C(Nc1ccccc1N1CCOCC1)c1ccc2c(c1)OCCO2,1,104,-3,107,-2,x,x,x,x
CCOC(=O)Cc1csc(NC(=O)c2c(O)c3ccccc3n(CC(C)C)c2=O)n1,-9,73*[inhibitor],7,78,-12,0.73,106,6,106
CCOC(=O)c1sc(NC(=O)CN2C(=O)NC3(CCCCCCC3)C2=O)c(C(=O)OCC)c1C,-11,35*[inhibitor],10,25*[inhibitor],-4,2.1,100,2,106
Cc1ccc(C2(C)NC(=O)N(CC(=O)NC3CCCCC3)C2=O)cc1 (stereo not drawn),x,x,-4,x,2,x,x,x,x
COc1ccc(Cc2c(O)nc(SCC(=O)N3CCOCC3)[nH]c2=O)cc1,4,107,1,109,-7,0.76,x,x,x
CCCN(C(=O)c1cc(S(=O)(=O)N(C)c2ccccc2OC)ccc1C)C1CCS(=O)(=O)C1 (stereo not drawn),x,x,0,x,1,x,x,x,x
CN(C)c1ccc(NC(=O)C2CCCN(S(=O)(=O)c3ccccc3)C2)cc1 (stereo not drawn),-3,107,4,102,0,-0.4,x,x,x
SMILES,MEKK2 mut-MEK5,MEKK3 PB1 HTS,B2AR ag,MEKK2wt PB1 HTS,ATG4B inhibitor,Dynein cargo inh,MEKK2wt confirm,MEKK2mut confirm,MEKK3 confirm
CC(C)COc1ccc(C(=O)NNC(=O)c2ccc(=O)[nH]c2)cc1,x,x,-10,x,6,x,x,x,x
CCN(Cc1ccccc1)S(=O)(=O)c1ccc(C(=O)N(CCCN(C)C)c2nc3c(F)cccc3s2)cc1,43*,110,16,190*,17,x,203,39,106
CC(NC(=O)/C=C/c1cnc2ccccc2n1)C12CC3CC(CC(C3)C1)C2 (stereo not drawn),0,134*,14,102,-1,-0.65,97,0,104
COc1cccc(-n2c(C)n[nH]c2=O)c1,-14,3.0*[inhibitor],-5,3.0*[inhibitor],-2,-0.46,102,5,100
COc1ccc(/C=N/N=C2\SCC(=O)N2c2c(C)n(C)n(-c3ccccc3)c2=O)cc1OC,4,146*,-1,108,-11,0.13,102,2,104
O=C(COC(=O)C1(c2cccc(F)c2)CCCC1)NCc1ccc2c(c1)OCO2,0,132*,-3,106,-4,-0.71,104,-2,99
C=CC[n+]1c(C)csc1Nc1ccc(C(=O)O)cc1,2,102,-1,102,-6,-0.67,x,x,x
O=C(Cn1nc(-c2ccccc2Cl)ccc1=O)Nc1ccc(Br)cc1,+,140*,9,x,-4,0.056,103,0,104
CCCN1C(=O)SC(CC(=O)Nc2ccc(Br)cc2)C1=O (stereo not drawn),-24,2.0*[inhibitor],1,3.0*[inhibitor],3,-0.56,100,-4,101
COC(=O)[C@@]1(Cc2ccccc2)[C@H]2C(=O)N(C)C(=O)[C@H]2[C@H]2CN=C(SCc3ccc(C#N)cc3)N21,x,x,-5,x,-4,x,x,x,x
CCN1CCN(c2cc(C)c3cc(NC(=S)NCCCN4CCc5ccccc5C4)ccc3n2)CC1,21,117,26,177*,-6,0.6,169,52,107
Cc1ccc(S(=O)(=O)N2CCOCC2)cc1C(=O)OCC(=O)NC1CCCC(C)C1C (stereo not drawn),x,x,7,x,0,x,x,x,x

# Screens deposited in PubChem BioAssay by several laboratories.
